Measurements: ChEMBL document CHEMBL1671684, “In vitro resistance profile of the hepatitis C virus NS3/4A protease inhibitor TMC435” (Antimicrob Agents Chemother, 2010)

Legend:
Hepatitis C virus [1] = assay: Ratio of EC50 for Hepatitis C virus subtype 1b expressing NS3 D168Y mutant to EC50 for Hepatitis C virus subtype 1b expressing WT NS3 infected in HuH7 cells after 48 hrs by luciferase reporter assay; type: functional, Hepacivirus hominis, genotype 1b, Huh-7
Summary of the method: (§1)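 Transient replicon assay: site-directed single or multiple NS3 mutations engineered into genotype 1b (con1, clone ET) subgenomic bicistronic replicon with luciferase reporter and adaptive mutations E1202G, T1280I, K1846T. Huh7-lunet cells electroporated with 10 μg wild-type or mutant replicon RNA, seeded 4,000 cells/well with nine-point inhibitor dilution; 48 h, 37°C, 5% CO2; luminescence read-out. EC50 as median of individual experiments; fold change versus parental replicon EC50.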

Hepatitis C virus [2] = assay: Ratio of EC50 for Hepatitis C virus subtype 1b expressing NS3 Q80R and D168A mutant to EC50 for Hepatitis C virus subtype 1b expressing WT NS3 infected in HuH7 cells after 48 hrs by luciferase reporter assay; type: functional, Hepacivirus hominis, genotype 1b, Huh-7; summary of the method: as §1
Hepatitis C virus [3] = assay: Antiviral activity against Hepatitis C virus subtype 1b expressing NS3 D168Y mutant infected in HuH7 cells after 48 hrs by luciferase reporter assay; type: functional, organism-based, Hepacivirus hominis; details: genotype 1b, Huh-7, 48 h
Summary of the method: (§2)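 Genotype 1b con1 subgenomic bicistronic replicon (clone ET) with luciferase reporter and adaptive mutations E1202G, T1280I, K1846T, carrying site-directed NS3 single or double mutations. 10 μg wild-type or mutant replicon RNA electroporated into Huh7-lunet cells, seeded 4,000 cells/well over a nine-point inhibitor dilution series, 48 h at 37°C, 5% CO2, then luminescence read. EC50 taken as median of individual experiments; fold change relative to parental replicon EC50.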

Hepatitis C virus [4] = assay: Antiviral activity against Hepatitis C virus subtype 1b expressing NS3 T54A mutant infected in HuH7 cells after 48 hrs by luciferase reporter assay; type: functional, organism-based, Hepacivirus hominis; details: genotype 1b, Huh-7, 48 h; summary of the method: as §2
Hepatitis C virus [5] = assay: Antiviral activity against Hepatitis C virus subtype 1b expressing NS3 Q80K and R155K mutant infected in HuH7 cells after 48 hrs by luciferase reporter assay; type: functional, organism-based, Hepacivirus hominis; details: genotype 1b, Huh-7, 48 h; summary of the method: as §2
Hepatitis C virus [6] = assay: Ratio of EC50 for Hepatitis C virus subtype 1b expressing NS3 A156T mutant to EC50 for Hepatitis C virus subtype 1b expressing WT NS3 infected in HuH7 cells after 48 hrs by luciferase reporter assay; type: functional, Hepacivirus hominis, genotype 1b, Huh-7; summary of the method: as §2
Hepatitis C virus [7] = assay: Antiviral activity against Hepatitis C virus subtype 1b expressing WT NS3 infected in HuH7 cells after 48 hrs by luciferase reporter assay; type: functional, organism-based, Hepacivirus hominis; details: genotype 1b, Huh-7, 48 h
Summary of the method: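 Huh7-lunet cells were electroporated with 10 μg wild-type genotype 1b subgenomic replicon RNA (clone ET; luciferase reporter; E1202G, T1280I, K1846T). They were seeded at 4,000 cells/well over a nine-point compound dilution series. After 48 h at 37°C, 5% CO2, luciferase reagent was added 1:1, followed by 10–20 min in the dark and a luminescence read. EC50 is the median of individual-experiment EC50s.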

Hepatitis C virus [8] = assay: Ratio of EC50 for Hepatitis C virus subtype 1b expressing NS3 Q80K and R155K mutant to EC50 for Hepatitis C virus subtype 1b expressing WT NS3 infected in HuH7 cells after 48 hrs by luciferase reporter assay; type: functional, Hepacivirus hominis, genotype 1b, Huh-7; summary of the method: as §1
Hepatitis C virus [9] = assay: Antiviral activity against Hepatitis C virus subtype 1b expressing NS3 F43S and Q80R mutant infected in HuH7 cells after 48 hrs by luciferase reporter assay; type: functional, organism-based, Hepacivirus hominis; details: genotype 1b, Huh-7, 48 h; summary of the method: as §2
Hepatitis C virus [10] = assay: Antiviral activity against Hepatitis C virus subtype 1b expressing NS3 D168N mutant infected in HuH7 cells after 48 hrs by luciferase reporter assay; type: functional, organism-based, Hepacivirus hominis; details: genotype 1b, Huh-7, 48 h; summary of the method: as §2
Hepatitis C virus [11] = assay: Ratio of EC50 for Hepatitis C virus subtype 1b expressing NS3 Q80R mutant to EC50 for Hepatitis C virus subtype 1b expressing WT NS3 infected in HuH7 cells after 48 hrs by luciferase reporter assay; type: functional, Hepacivirus hominis, genotype 1b, Huh-7; summary of the method: as §1
Hepatitis C virus [12] = assay: Ratio of EC50 for Hepatitis C virus subtype 1b expressing NS3 A156V mutant to EC50 for Hepatitis C virus subtype 1b expressing WT NS3 infected in HuH7 cells after 48 hrs by luciferase reporter assay; type: functional, Hepacivirus hominis, genotype 1b, Huh-7; summary of the method: as §2
Hepatitis C virus [13] = assay: Antiviral activity against Hepatitis C virus subtype 1b expressing NS3 A156G mutant infected in HuH7 cells after 48 hrs by luciferase reporter assay; type: functional, organism-based, Hepacivirus hominis; details: genotype 1b, Huh-7, 48 h; summary of the method: as §2
Hepatitis C virus [14] = assay: Antiviral activity against Hepatitis C virus subtype 1b expressing NS3 D168I mutant infected in HuH7 cells after 48 hrs by luciferase reporter assay; type: functional, organism-based, Hepacivirus hominis; details: genotype 1b, Huh-7, 48 h; summary of the method: as §2
Hepatitis C virus [15] = assay: Antiviral activity against Hepatitis C virus subtype 1b expressing NS3 S138T mutant infected in HuH7 cells after 48 hrs by luciferase reporter assay; type: functional, organism-based, Hepacivirus hominis; details: genotype 1b, Huh-7, 48 h; summary of the method: as §2
Hepatitis C virus [16] = assay: Ratio of EC50 for Hepatitis C virus subtype 1b expressing NS3 A156S mutant to EC50 for Hepatitis C virus subtype 1b expressing WT NS3 infected in HuH7 cells after 48 hrs by luciferase reporter assay; type: functional, Hepacivirus hominis, genotype 1b, Huh-7; summary of the method: as §2
Hepatitis C virus [17] = assay: Ratio of EC50 for Hepatitis C virus subtype 1b expressing NS3 D168E mutant to EC50 for Hepatitis C virus subtype 1b expressing WT NS3 infected in HuH7 cells after 48 hrs by luciferase reporter assay; type: functional, Hepacivirus hominis, genotype 1b, Huh-7; summary of the method: as §1
Hepatitis C virus [18] = assay: Ratio of EC50 for Hepatitis C virus subtype 1b expressing NS3 T54S mutant to EC50 for Hepatitis C virus subtype 1b expressing WT NS3 infected in HuH7 cells after 48 hrs by luciferase reporter assay; type: functional, Hepacivirus hominis, genotype 1b, Huh-7; summary of the method: as §1
Hepatitis C virus [19] = assay: Ratio of EC50 for Hepatitis C virus subtype 1b expressing NS3 R109K mutant to EC50 for Hepatitis C virus subtype 1b expressing WT NS3 infected in HuH7 cells after 48 hrs by luciferase reporter assay; type: functional, Hepacivirus hominis, genotype 1b, Huh-7; summary of the method: as §1
Hepatitis C virus [20] = assay: Antiviral activity against Hepatitis C virus subtype 1b expressing NS3 R109K mutant infected in HuH7 cells after 48 hrs by luciferase reporter assay; type: functional, organism-based, Hepacivirus hominis; details: genotype 1b, Huh-7, 48 h; summary of the method: as §2
Hepatitis C virus [21] = assay: Antiviral activity against Hepatitis C virus subtype 1b expressing NS3 A156T mutant infected in HuH7 cells after 48 hrs by luciferase reporter assay; type: functional, organism-based, Hepacivirus hominis; details: genotype 1b, Huh-7, 48 h; summary of the method: as §2
Hepatitis C virus [22] = assay: Antiviral activity against Hepatitis C virus subtype 1b expressing NS3 V170T mutant infected in HuH7 cells after 48 hrs by luciferase reporter assay; type: functional, organism-based, Hepacivirus hominis; details: genotype 1b, Huh-7, 48 h; summary of the method: as §2
Hepatitis C virus [23] = assay: Ratio of EC50 for Hepatitis C virus subtype 1b expressing NS3 F43S and D168E mutant to EC50 for Hepatitis C virus subtype 1b expressing WT NS3 infected in HuH7 cells after 48 hrs by luciferase reporter assay; type: functional, Hepacivirus hominis, genotype 1b, Huh-7; summary of the method: as §1
Hepatitis C virus [24] = assay: Antiviral activity against Hepatitis C virus subtype 1b expressing NS3 D168T mutant infected in HuH7 cells after 48 hrs by luciferase reporter assay; type: functional, organism-based, Hepacivirus hominis; details: genotype 1b, Huh-7, 48 h; summary of the method: as §2
Hepatitis C virus [25] = assay: Antiviral activity against Hepatitis C virus subtype 1b expressing NS3 F43S and D168E mutant infected in HuH7 cells after 48 hrs by luciferase reporter assay; type: functional, organism-based, Hepacivirus hominis; details: genotype 1b, Huh-7, 48 h; summary of the method: as §2
Hepatitis C virus [26] = assay: Antiviral activity against Hepatitis C virus subtype 1b expressing NS3 Q80H and D168E mutant infected in HuH7 cells after 48 hrs by luciferase reporter assay; type: functional, organism-based, Hepacivirus hominis; details: genotype 1b, Huh-7, 48 h; summary of the method: as §2
Hepatitis C virus [27] = assay: Antiviral activity against Hepatitis C virus subtype 1b expressing NS3 R155M mutant infected in HuH7 cells after 48 hrs by luciferase reporter assay; type: functional, organism-based, Hepacivirus hominis; details: genotype 1b, Huh-7, 48 h; summary of the method: as §2
Hepatitis C virus [28] = assay: Ratio of EC50 for Hepatitis C virus subtype 1b expressing NS3 F43V mutant to EC50 for Hepatitis C virus subtype 1b expressing WT NS3 infected in HuH7 cells after 48 hrs by luciferase reporter assay; type: functional, Hepacivirus hominis, genotype 1b, Huh-7; summary of the method: as §1
Hepatitis C virus [29] = assay: Antiviral activity against Hepatitis C virus subtype 1b expressing NS3 R155Q mutant infected in HuH7 cells after 48 hrs by luciferase reporter assay; type: functional, organism-based, Hepacivirus hominis; details: genotype 1b, Huh-7, 48 h; summary of the method: as §2

With `CC(C)(C)NC(=O)N[C@H](C(=O)N1C[C@H]2[C@@H]([C@H]1C(=O)NC(CC1CCC1)C(=O)C(N)=O)C2(C)C)C(C)(C)C` (stereo partly drawn) [BOCEPREVIR] the “Ratio EC50” value (Hepatitis C virus [1]) was 2.4, the “Ratio EC50” value (Hepatitis C virus [2]) was 0.5 and the EC50 (Hepatitis C virus [3]) was 193 nM. For the same compound, the EC50 (Hepatitis C virus [4]) was 268 nM, the EC50 (Hepatitis C virus [5]) was 1080 nM and the “Ratio EC50” value (Hepatitis C virus [6]) was 65. The EC50 (Hepatitis C virus [7]) was 148 nM, the “Ratio EC50” value (Hepatitis C virus [8]) was 5.1 and the EC50 (Hepatitis C virus [9]) was 1550 nM. For the same compound, the EC50 (Hepatitis C virus [10]) was 101 nM, the “Ratio EC50” value (Hepatitis C virus [11]) was 0.5 and the “Ratio EC50” value (Hepatitis C virus [12]) was 75. The EC50 (Hepatitis C virus [13]) was 65 nM, the EC50 (Hepatitis C virus [14]) was 279 nM and the EC50 (Hepatitis C virus [15]) was 16 nM. For the same compound, the “Ratio EC50” value (Hepatitis C virus [16]) was 3.5, the “Ratio EC50” value (Hepatitis C virus [17]) was 0.8 and the “Ratio EC50” value (Hepatitis C virus [18]) was 8.5. The “Ratio EC50” value (Hepatitis C virus [19]) was 1, the EC50 (Hepatitis C virus [20]) was 33 nM and the EC50 (Hepatitis C virus [21]) was 7230 nM. The EC50 (Hepatitis C virus [22]) was 210 nM, the “Ratio EC50” value (Hepatitis C virus [23]) was 3.2 and the EC50 (Hepatitis C virus [24]) was 299 nM. For the same compound, the EC50 (Hepatitis C virus [25]) was 417 nM, the EC50 (Hepatitis C virus [26]) was 20 nM and the EC50 (Hepatitis C virus [27]) was 792 nM. For the same compound, the “Ratio EC50” value (Hepatitis C virus [28]) was 2.4 and the EC50 (Hepatitis C virus [29]) was 174 nM.
`COc1ccc2c(O[C@@H]3C[C@H]4C(=O)N[C@]5(C(=O)O)C[C@H]5/C=C\CCCCC[C@H](NC(=O)OC5CCCC5)C(=O)N4C3)cc(-c3csc(NC(C)C)n3)nc2c1` [CILUPREVIR] was tested, and the “Ratio EC50” value (Hepatitis C virus [1]) was 2488, the “Ratio EC50” value (Hepatitis C virus [2]) was 1827 and the EC50 (Hepatitis C virus [3]) was 2100 nM. The EC50 (Hepatitis C virus [4]) was 0.7 nM, the EC50 (Hepatitis C virus [5]) was 705 nM and the “Ratio EC50” value (Hepatitis C virus [6]) was 1344. For the same compound, the EC50 (Hepatitis C virus [7]) was 0.8 nM, the “Ratio EC50” value (Hepatitis C virus [8]) was 736 and the EC50 (Hepatitis C virus [9]) was 0.4 nM. The EC50 (Hepatitis C virus [10]) was 18 nM, the “Ratio EC50” value (Hepatitis C virus [11]) was 1.6 and the “Ratio EC50” value (Hepatitis C virus [12]) was 2085. The EC50 (Hepatitis C virus [13]) was 22 nM, the EC50 (Hepatitis C virus [14]) was 20700 nM and the EC50 (Hepatitis C virus [15]) was 0.5 nM. For the same compound, the “Ratio EC50” value (Hepatitis C virus [16]) was 2.8, the “Ratio EC50” value (Hepatitis C virus [17]) was 65 and the “Ratio EC50” value (Hepatitis C virus [18]) was 1.9. The “Ratio EC50” value (Hepatitis C virus [19]) was 0.7, the EC50 (Hepatitis C virus [20]) was 1.4 nM and the EC50 (Hepatitis C virus [21]) was 1070 nM. The EC50 (Hepatitis C virus [22]) was 4.8 nM, the “Ratio EC50” value (Hepatitis C virus [23]) was 12 and the EC50 (Hepatitis C virus [24]) was 520 nM. It also gave an EC50 (Hepatitis C virus [25]) of 5.8 nM, an EC50 (Hepatitis C virus [26]) of 52 nM and an EC50 (Hepatitis C virus [27]) of 84 nM. The “Ratio EC50” value (Hepatitis C virus [28]) was 0.5 and the EC50 (Hepatitis C virus [29]) was 248 nM.
